Experimental data: ChEMBL document CHEMBL1122050, “Synthesis of prostanoids with bicyclo[2.2.1]heptane, bicyclo[3.1.1]heptane, and bicyclo[2.2.2]octane ring systems. Activities of 15-hydroxy epimers on human platelets” (J Med Chem, 1982)
Calls of active or inactive are those of the source.

Assays:
Homo sapiens [1] = organism: Homo sapiens; assay: Compound was evaluated for aggregation properties on human platelets at 10/2.9 uM (Dose ratio defined as the ratio of the concentrations of the agonist producing recorder unit responses in the presence and in the absence of the inhibitor); Inhibition; format: functional
Homo sapiens [2] = organism: Homo sapiens; assay: Compound was evaluated for aggregation properties on human platelets at 20 uM (highest concentration tested); No effect; format: functional, organism-based
Homo sapiens [3] = organism: Homo sapiens; assay: Compound was evaluated for aggregation properties on human platelets at 80 uM (highest concentration tested); No effect; format: functional, organism-based
Homo sapiens [4] = organism: Homo sapiens; assay: Compound was evaluated for aggregation properties on human platelets at 10 uM (highest concentration tested); No effect; format: functional, organism-based
Homo sapiens [5] = organism: Homo sapiens; assay: Compound was evaluated for aggregation properties on human platelets at 0.19 uM; Irreversible; format: functional
Summary of the method: (§1)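 Citrated human platelet-rich plasma mixed with Krebs solution and 0.9% NaCl, preincubated 2 min at 37 °C. Aggregation recorded in a Born-type aggregometer. The value is the concentration giving a primary aggregation response of 20 chart-recorder units; irreversible aggregation corresponds to 80–90 units. Each value is the mean of single determinations on PRP from at least three donors.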

Homo sapiens [6] = organism: Homo sapiens; assay: Compound was evaluated for aggregation properties on human platelets at 3.5 uM; Irreversible; format: functional; summary of the method: as §1
Homo sapiens [7] = organism: Homo sapiens; assay: Compound was evaluated for aggregation properties on human platelets at 6.2 uM; Irreversible; format: functional; summary of the method: as §1
Homo sapiens [8] = organism: Homo sapiens; assay: Compound was evaluated for aggregation properties on human platelets at 10/1.3 uM (Dose ratio defined as the ratio of the concentrations of the agonist producing recorder unit responses in the presence and in the absence of the inhibitor); Inhibition; format: functional
Homo sapiens [9] = organism: Homo sapiens; assay: Compound was evaluated for aggregation properties on human platelets at 80 uM (highest concentration tested); Shape change only; format: functional, organism-based
Homo sapiens [10] = organism: Homo sapiens; assay: Compound was evaluated for aggregation properties on human platelets at 0.23 uM; Irreversible.; format: functional; summary of the method: as §1
Homo sapiens [11] = organism: Homo sapiens; assay: Compound was evaluated for aggregation properties on human platelets at 0.72 uM; Irreversible; format: functional; summary of the method: as §1
Homo sapiens [12] = organism: Homo sapiens; assay: Compound was evaluated for aggregation properties on human platelets at 1.3 uM; Irreversible; format: functional; summary of the method: as §1
Homo sapiens [13] = organism: Homo sapiens; assay: Compound was evaluated for aggregation properties on human platelets at 15 uM; Reversible; format: functional; summary of the method: as §1
Homo sapiens [14] = organism: Homo sapiens; assay: Compound was evaluated for aggregation properties on human platelets at 1.7 uM; Irreversible; format: functional; summary of the method: as §1
Homo sapiens [15] = organism: Homo sapiens; assay: Compound was evaluated for aggregation properties on human platelets at 10/1.5 uM (Dose ratio defined as the ratio of the concentrations of the agonist producing recorder unit responses in the presence and in the absence of the inhibitor); Inhi bition
Homo sapiens [16] = organism: Homo sapiens; assay: Compound was evaluated for aggregation properties on human platelets at 10/1.4 uM (Dose ratio defined as the ratio of the concentrations of the agonist producing recorder unit responses in the presence and in the absence of the inhibitor); Inhibition; format: functional
Homo sapiens [17] = organism: Homo sapiens; assay: Compound was evaluated for aggregation properties on human platelets at 0.31 uM; Irreversible; format: functional; summary of the method: as §1
Homo sapiens [18] = organism: Homo sapiens; assay: Compound was evaluated for aggregation properties on human platelets at 0.26 uM; Irreversible; format: functional; summary of the method: as §1
Homo sapiens [19] = organism: Homo sapiens; assay: Compound was evaluated for aggregation properties on human platelets at 0.14 uM; Irreversible; format: functional; summary of the method: as §1
Homo sapiens [20] = organism: Homo sapiens; assay: Compound was evaluated for aggregation properties on human platelets at 10/25 uM (Dose ratio defined as the ratio of the concentrations of the agonist producing recorder unit responses in the presence and in the absence of the inhibitor); Inhi bition; format: functional, organism-based
Homo sapiens [21] = organism: Homo sapiens; assay: Compound was evaluated for aggregation properties on human platelets at 2.5/4.8 uM (Dose ratio defined as the ratio of the concentrations of the agonist producing recorder unit responses in the presence and in the absence of the inhibitor); In hibition; format: functional, organism-based
Homo sapiens [22] = organism: Homo sapiens; assay: Compound was evaluated for aggregation properties on human platelets at 20 uM (highest concentration tested); Shape change only; format: functional, organism-based
Homo sapiens [23] = organism: Homo sapiens; assay: Compound was evaluated for aggregation properties on human platelets at 5 uM; Reversible; format: functional; summary of the method: as §1

## CCCCC[C@@H](O)/C=C/[C@H]1C2CCC(CC2)[C@@H]1C/C=C\CCCC(=O)O
Homo sapiens [1]
  Aggregation response: Inhibition

## CCCCCC(=O)/C=C/[C@H]1C2COC(C2)[C@@H]1C/C=C\CCCC(=O)O (some centres undefined)
Homo sapiens [2]
  Aggregation response: inactive

## O=C(O)CCC/C=C\C[C@H]1C2C=CC(C2)[C@@H]1/C=C/[C@H](O)CCc1ccc(Cl)cc1 (some centres undefined)
Homo sapiens [3]
  Aggregation response: inactive

## O=C(O)CCC/C=C\C[C@H]1C2C=CC(C2)[C@@H]1/C=C/C(=O)COc1ccc(F)cc1 (some centres undefined)
Homo sapiens [4]
  Aggregation response: inactive

## O=C(O)CCC/C=C\C[C@H]1C2C=CC(C2)[C@@H]1/C=C/[C@@H](O)COc1ccc(F)cc1 (some centres undefined)
Homo sapiens [5]
  Aggregation response: Irreversible

## O=C(O)CCC/C=C\C[C@H]1C2CCC(C2)[C@@H]1/C=C/[C@H](O)COc1ccc(Cl)cc1 (some centres undefined)
Homo sapiens [6]
  Aggregation response: Irreversible

## CCCCC[C@](C)(O)/C=C/[C@H]1C2CCC(C2)[C@@H]1C/C=C\CCCC(=O)O (some centres undefined)
Homo sapiens [7]
  Aggregation response: Irreversible

## CCCCC[C@@](C)(O)/C=C/[C@H]1C2CCC(C2)[C@@H]1C/C=C\CCCC(=O)O (some centres undefined)
Homo sapiens [8]
  Aggregation response: Inhibition

## O=C(O)CCC/C=C\C[C@H]1C2C=CC(C2)[C@@H]1/C=C/[C@@H](O)CCc1ccc(Cl)cc1 (some centres undefined)
Homo sapiens [9]
  Aggregation response: Shape change only

## CCCCC[C@H](O)/C=C/[C@H]1C2CC(CO2)[C@@H]1C/C=C\CCCC(=O)O (some centres undefined)
Homo sapiens [10]
  Aggregation response: Irreversible

## O=C(O)CCC/C=C\C[C@H]1C2CCC(C2)[C@@H]1/C=C/[C@@H](O)COc1ccc(Cl)cc1 (some centres undefined)
Homo sapiens [11]
  Aggregation response: Irreversible

## O=C(O)CCC/C=C\C[C@H]1C2CCC(C2)[C@@H]1/C=C/[C@H](O)COc1ccc(F)cc1 (some centres undefined)
Homo sapiens [12]
  Aggregation response: Irreversible

## CCCCC[C@H](O)/C=C/[C@H]1C2CCC(C2)[C@@H]1C/C=C\CCCC(=O)O (some centres undefined)
Homo sapiens [13]
  Aggregation response: Reversible

## O=C(O)CCC/C=C\C[C@H]1C2C=CC(C2)[C@@H]1/C=C/[C@H](O)COc1ccc(F)cc1 (some centres undefined)
Homo sapiens [14]
  Aggregation response: Irreversible

## CCCCC[C@@H](O)/C=C/[C@H]1C2CCC(C2)[C@@H]1C/C=C\CCCC(=O)O (some centres undefined)
Homo sapiens [15]
  Aggregation response: Inhibition

## CCCCC[C@@H](O)/C=C/[C@H]1C2CC([C@@H]1C/C=C\CCCC(=O)O)C2(C)C (some centres undefined)
Homo sapiens [16]
  Aggregation response: Inhibition

## CC1(C)C2CC1[C@H](C/C=C\CCCC(=O)O)[C@H]2/C=C/[C@@H](O)COc1ccc(F)cc1 (some centres undefined)
Homo sapiens [17]
  Aggregation response: Irreversible

## CCCCC[C@H](O)/C=C/[C@H]1C2COC(C2)[C@@H]1C/C=C\CCCC(=O)O (some centres undefined)
Homo sapiens [18]
  Aggregation response: Irreversible

## CCCCC[C@H](O)/C=C/[C@H]1C2CCC(CC2)[C@@H]1C/C=C\CCCC(=O)O
Homo sapiens [12]
  Aggregation response: Irreversible

## O=C(O)CCC/C=C\C[C@H]1C2CCC(C2)[C@@H]1/C=C/[C@@H](O)COc1ccc(F)cc1 (some centres undefined)
Homo sapiens [19]
  Aggregation response: Irreversible

## CCCCC[C@H](O)/C=C/[C@H]1C2CC([C@@H]1C/C=C\CCCC(=O)O)C2(C)C (some centres undefined)
Homo sapiens [20]
  Aggregation response: Inhibition
Homo sapiens [21]
  Aggregation response: Inhibition

## CCCCC[C@@H](O)/C=C/[C@H]1C2COC(C2)[C@@H]1C/C=C\CCCC(=O)O (some centres undefined)
Homo sapiens [22]
  Aggregation response: Shape change only

## CC1(C)C2CC1[C@H](C/C=C\CCCC(=O)O)[C@H]2/C=C/[C@H](O)COc1ccc(F)cc1 (some centres undefined)
Homo sapiens [23]
  Aggregation response: Reversible
